# SMARCA2 activ = SMARCA2 function activation, primary screen | activation, % at 9.1 µM | 1% of 370,000 active | MG213 cells, MMTV-luciferase reporter, dexamethasone, overnight; in the data active = activation above about 7.8%;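 also: 0% = vehicle wells and 100% = reference activator wells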
# TAG inh = triacylglycerol accumulation inhibition | H9c2 cells, Nile Red lipid (TAG) fluorescence; cells loaded with 200 µM oleic acid | inhibition, % at 12.5 µM | 0.66% of 230,000 active | AID 651582;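 active = pattern-corrected inhibition of lipid staining of at least 50% with the nuclear-stain viability signal not falling by more than 50%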;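 also: 0% = DMSO wells and 100% = triacsin C control wells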
# AHR act = activators of human aryl hydrocarbon receptor; activation, % at 5 µM; 2.5% of 320,000 active; AHR-responsive luciferase reporter cells, luminescence; in the data active = activation above about 47%;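 also: 0% = vehicle wells and 100% = reference agonist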
# Target sequence (P35869 whole entry, looked up): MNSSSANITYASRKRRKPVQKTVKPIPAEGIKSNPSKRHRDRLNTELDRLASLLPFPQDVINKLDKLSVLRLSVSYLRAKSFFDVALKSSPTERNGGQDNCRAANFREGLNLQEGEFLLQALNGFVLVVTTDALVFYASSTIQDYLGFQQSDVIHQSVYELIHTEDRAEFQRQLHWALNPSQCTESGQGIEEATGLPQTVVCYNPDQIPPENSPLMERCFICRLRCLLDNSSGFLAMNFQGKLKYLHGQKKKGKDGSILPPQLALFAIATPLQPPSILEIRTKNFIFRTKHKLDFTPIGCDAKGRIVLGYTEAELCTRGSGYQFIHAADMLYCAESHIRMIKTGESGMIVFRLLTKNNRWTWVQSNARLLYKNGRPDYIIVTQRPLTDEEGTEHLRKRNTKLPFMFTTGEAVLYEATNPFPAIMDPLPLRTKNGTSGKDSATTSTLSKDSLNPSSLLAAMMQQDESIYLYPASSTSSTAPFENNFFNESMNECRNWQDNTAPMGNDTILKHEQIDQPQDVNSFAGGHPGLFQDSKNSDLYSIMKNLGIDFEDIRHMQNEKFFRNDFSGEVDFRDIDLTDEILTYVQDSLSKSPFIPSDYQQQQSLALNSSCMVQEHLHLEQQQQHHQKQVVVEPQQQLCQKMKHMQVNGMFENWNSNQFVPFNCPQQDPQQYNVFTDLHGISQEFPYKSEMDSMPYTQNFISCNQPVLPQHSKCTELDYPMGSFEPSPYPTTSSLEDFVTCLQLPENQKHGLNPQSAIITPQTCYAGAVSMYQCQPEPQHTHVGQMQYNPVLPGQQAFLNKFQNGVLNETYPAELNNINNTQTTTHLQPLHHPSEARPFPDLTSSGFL
# Efflux pump inh = blocks antifungal efflux pumps in multiplex yeast assay | S. cerevisiae Candida pump triplex, Nile Red efflux | AID 485275 | inhibition, % at 10 µM | 0.44% of 330,000 active;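 active = plate passing quality check with inhibition over a set limit, or well fluorescence over plate mean plus 4 SD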;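 also: Nile Red retained in pooled yeast measured as flow cytometry median fluorescence; 0% = buffer negative control and 100% = Enniatin B positive control; higher means more Nile Red kept so more efflux inhibition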
# TbMetRS inhib = Trypanosoma brucei MetRS inhibition; inhibition, % at 11.9 µM; purified T. brucei MetRS, ATP depletion, Kinase-Glo luminescence; AID 624268; 0.4% of 360,000 active;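 active = inhibition above a per-plate cutoff of the control wells' mean inhibition plus 3 SD, cut at about 5.5% in these data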;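 also: 0% = DMSO wells median and 100% = median of wells with control inhibitor compound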
#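 Material: T. brucei methionyl-tRNA synthetase, purified; reagent: substrates ATP, L-methionine and bulk Escherichia coli tRNA; dosing: 11.9 µM single point; timing: 15 min plus 2 h at 25 °C; detection: luminescence of leftover ATP; evaluation: % inhibition; control set: DMSO-only wells as low control; replicates: singlicate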
# Yeast cmpd fluor = compound fluorescence in yeast efflux pump counter-screen; shares compounds with Efflux pump inh; S. cerevisiae AD/pABC3, flow cytometry; fluorescence ratio to DMSO, % at 10 µM; 4% of 1,700 active; AID 588517;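 active = fluorescence ratio to DMSO above its plate's cutoff, the plate mean ratio plus 5 SD, cut at about 210% in these data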;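 also: unstained yeast with no Nile Red so the signal is compound autofluorescence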
# CaMdr1 efflux inh = inhibitors of Candida albicans Mdr1 efflux pump | shares compounds with Efflux pump inh | S. cerevisiae AD/CaMDR1, Nile Red efflux, flow cytometry | inhibition, % at 10 µM | 1% of 1,700 active | AID 588518; in the data active = inhibition above about 26%;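 also: 0% = DMSO vehicle and 100% = reference inhibitor; higher means more Nile Red retained so more efflux inhibition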
# CaCdr2 efflux inh = Candida Cdr2 efflux pump inhibition | shares compounds with Efflux pump inh | AID 588520 | Nile Red retention ratio vs DMSO, % at 10 µM | 4% of 1,700 active | S. cerevisiae AD/CaCDR2, Nile Red retention, flow cytometry; in the data active = Nile Red retention ratio vs DMSO above about 190%;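 also: higher ratio means more blocking of Cdr2 efflux of the dye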
# Cdr1 pump inh = inhibitors of Candida albicans Cdr1 efflux pump. inhibition, % at 10 µM. 1% of 1,700 active. S. cerevisiae AD/CaCDR1, Nile Red efflux, flow cytometry. shares compounds with Efflux pump inh. AID 588522;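 active = inhibition above the screen-wide mean plus twice its standard deviation, cut at about 32% in these data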
# * marks the source's active call; other numbers are inactive results; . = no result given. Rows were chosen to be rich in hits. Some 4.1% of all compounds tested hit in one or more screens of this group.
SMILES,SMARCA2 activ,TAG inh,AHR act,Efflux pump inh,TbMetRS inhib,Yeast cmpd fluor,CaMdr1 efflux inh,CaCdr2 efflux inh,Cdr1 pump inh
Cc1c(C=NNC(=O)c2ccc(Br)cc2)c2ccccn2c1C(=O)c1ccncc1,-2.8,32.5,2.6,0.0,-0.2,.,.,.,.
Cn1c(SCC(=O)N=Nc2c(O)[nH]c3ccccc23)nc2ccccc21,.,.,26.2,0.0,.,.,.,.,.
O=S(=O)(NCCc1cn2ccccc2n1)c1ccc(F)c(C(F)(F)F)c1,-2.8,-21.6,1.5,0.5*,0.1,101.7,0.0,116.0,0.0
CC(C)Oc1ccc(-c2cc(C(=O)NCCN3CCOCC3)c3ccccc3n2)cc1,-3.2,.,40.9,-0.1,0.1,96.2,-0.2,102.9,-0.1
O=C(O)c1ccccc1NS(=O)(=O)c1cccc2nsnc12,0.7,4.0,-1.2,0.7*,-1.3,100.3,-0.2,98.5,-0.1
COc1ccccc1/C=C/C(=O)c1ccc(NC(C)=O)cc1,-2.6,.,12.2,0.2,-0.6,.,.,.,.
Cc1cc(C)cc([C@H]2C[C@]34CN(Cc5ccccc5)S(=O)(=O)[C@H]3C[C@H]2O4)c1,-1.8,.,.,.,.,.,.,.,.
COc1ccc(C(=O)NC(=S)Nc2ccc3[nH]c(=O)[nH]c3c2)c(OC)c1,0.0,.,8.3,0.1,0.3,107.9,-0.1,106.0,0.2
CCCN(CCC)C(=O)Cn1c(=O)n(CCCCCC(=O)Nc2ccccc2)c(=O)c2sccc21,-1.5,.,4.5,18.9*,0.0,104.0,-0.1,96.5,0.0
O=C(CSc1c[nH]c2ccccc12)N1CCCc2ccccc21,-1.1,-3.9,1.6,0.1,0.3,.,.,.,.
Cn1ncc([N+](=O)[O-])c1C(=O)Nc1ccc(C2CCCCC2)cc1,0.2,3.0,33.5,-0.2,-0.6,.,.,.,.
Cc1ccnc(NC(=O)c2cccc(OC(F)F)c2)n1,3.0,.,16.0,0.0,-0.9,.,.,.,.
COc1ccc(S[C@]2(C(=O)N3CCOCC3)CC(=O)N(P(=O)(OC)OC)[C@@H]2c2ccc(OC)cc2)cc1,-1.1,.,.,.,.,.,.,.,.
COC(=O)c1ccc(C2OCC(C)(C)CO2)cc1,6.9,-7.5,6.7,1.1*,-0.2,93.5,-0.2,100.7,-0.1
COc1ccc(C(=O)NC2CCCc3c2cnn3-c2ccccc2F)o1 (stereo unspecified),1.8,.,3.2,-0.5,-0.6,94.8,-0.2,107.2,-0.1
COC(=O)c1sc(NC(=O)CSc2nnc(Cn3nnc4ccccc43)n2C)nc1C,-3.6,.,-1.1,13.8*,-0.4,104.6,-0.1,93.5,0.1
COC(=O)C1=C(C)N(c2cc(C)cc(C)c2)/C(=C/c2ccc(O)cc2)C1=O,0.0,.,-0.2,0.7*,-0.4,114.1,0.2,100.7,0.1
COc1ccc(CNC(=O)c2cc3c(s2)CN(Cc2ccccc2)C3)cc1,-3.3,-8.0,-0.5,0.5*,0.0,98.9,-0.5,100.1,0.0
COC(=O)C1=C(C)Nc2c(c(=O)n(C)c(=O)n2C)C1c1ccc(Cl)cc1 (stereo unspecified),-4.1,.,-3.4,22.2*,-0.2,101.4,-0.1,95.6,-0.1
Cc1ccc(C(C)(C)C)cc1S(=O)(=O)N1CCC(C(=O)N2CCN(c3ccc(O)cc3)CC2)CC1,-3.7,-37.1,-1.0,0.8*,-0.4,116.8,0.2,118.2,0.2
COC(=O)C1CN(Cc2ccc(OC)cc2)CCS(=O)(=O)N1Cc1ccc(F)cc1 (stereo unspecified),-5.8,.,.,.,.,.,.,.,.
CCOc1ccc(CCNC(=O)Cc2ccc(NC3=NC4CS(=O)(=O)CC4S3)cc2)cc1 (stereo unspecified),1.8,4.4,-0.8,0.4*,-0.6,87.6,0.0,89.9,0.0
Cc1ccsc1/C=N\NC(=O)c1n[nH]c2c1CCC2,5.2,23.9,26.6,11.4*,-1.0,86.5,-0.2,94.0,0.0
O=S(=O)(Nc1ccc(-c2ccc(N3CCOCC3)nn2)cc1)c1ccc(Cl)c(Cl)c1,-2.3,-9.4,-1.1,0.8*,-0.3,101.8,-0.1,114.1,0.1
CC(=O)Oc1cc2c(s1)CCN(C(C(=O)C1CC1)c1ccccc1F)C2 (stereo unspecified),4.6,.,.,.,.,.,.,.,.
SMILES,SMARCA2 activ,TAG inh,AHR act,Efflux pump inh,TbMetRS inhib,Yeast cmpd fluor,CaMdr1 efflux inh,CaCdr2 efflux inh,Cdr1 pump inh
CS(=O)(=O)Nc1ccc(N2CCN(c3ccc(C(F)(F)F)cn3)CC2)nc1,-8.3,-0.4,-5.1,0.2,-0.5,.,.,.,.
CCn1c(Cc2cccs2)nnc1SCC(=O)Nc1ccc(OCc2ccccc2)cc1,-3.2,.,.,.,.,.,.,.,.
COc1ccc(-c2cc(N3C(=O)Nc4ccccc4N3O)n[nH]2)cc1,-0.4,.,27.1,6.5*,0.7,97.8,-0.2,100.1,0.0
COc1ccc(C2C(C(=O)N3CCN(c4ccccc4C)CC3)CC(=O)N2c2ccc(OC)cc2)cc1 (stereo unspecified),-1.1,.,.,.,.,.,.,.,.
COc1ccc(CN2CN3Cc4ccccc4C3CS2(=O)=O)cc1 (stereo unspecified),-4.0,.,.,.,.,.,.,.,.
O=C(c1ccoc1)N1CCC2(CC1)Oc1ccc(Cl)cc1C(=O)C21CC(c2ccc(Cl)cc2)=NO1 (stereo unspecified),-1.7,18.0,8.0,0.3,0.1,102.6,-0.1,94.4,0.0
COc1cc(OC)cc(C(=O)N/N=C/c2ccc(OC)c(COc3ccc4ccccc4c3)c2)c1,-1.0,-6.2,-1.2,0.6*,-0.3,106.2,0.0,112.2,0.1
CC(CCN1CCC(C(O)(c2ccccc2)c2ccccc2)CC1)Oc1cc(F)cc(C#N)c1 (stereo unspecified),-3.8,.,.,.,.,.,.,.,.
CCCCNC(=O)C[C@H]1C[C@@]2(C(=O)OC)C(=C[C@H](COCc3ccccc3)O[C@@H]2C)N(Cc2cccc3ccccc23)C1=O,-5.3,.,.,.,.,.,.,.,.
COc1ccc(CNC(=O)c2cc3c(=O)n4ccccc4nc3n(Cc3cccnc3)c2=N)cc1,-2.5,.,8.1,0.9*,-0.8,96.2,-0.1,105.1,0.0
Cc1ccc(C(=O)N2CCN(c3ccc(NC(=O)CSc4ccc(Cl)cc4)cc3)CC2)cc1,-0.3,.,0.1,8.0*,0.0,104.6,-0.2,110.1,-0.1
Cc1ccc(-n2c(SC/C=C/c3ccccc3)nnc2-c2cccs2)cc1,-5.9,.,.,.,.,.,.,.,.
Cc1cc(C)nc(SCC(=O)NNC(=O)c2cccs2)n1,-3.3,-0.1,0.5,-0.2,0.3,.,.,.,.
Cc1ccc2nc(SCC(=O)N3c4ccccc4CC3C)c(C)cc2c1 (stereo unspecified),2.3,-31.0,5.0,112.2*,-0.7,103.4,-0.1,103.6,0.1
Cc1occc1-c1nnc(SCC(=O)NCc2ccc(Cl)cc2)n1-c1ccccc1,0.1,.,.,.,.,.,.,.,.
Cc1[nH]cnc1/C=N\NC(=O)c1cccc(S(=O)(=O)N(C)C)c1,-1.4,.,.,.,.,.,.,.,.
CN1CCN(c2cc(=O)n(C3CCCCC3)c(=O)[nH]2)CC1,-3.7,-14.2,0.9,-0.1,-0.4,.,.,.,.
O=C(CCCCCN1C(=O)C2C3C=CC(C3)C2C1=O)N1CCN(c2ncccn2)CC1 (stereo unspecified),-5.1,.,.,.,.,.,.,.,.
Cc1ccc(Cn2c(-n3nc(C)cc3C)nc3c2c(=O)[nH]c(=O)n3C)cc1,0.9,.,1.0,0.2,-0.7,.,.,.,.
Cc1ccccc1Cn1cc(CN2[C@H](C)COc3cc(Br)ccc3S2(=O)=O)nn1,-0.1,.,.,.,.,.,.,.,.

# High-throughput results deposited in PubChem by several laboratories.
